Active and inactive are the calls of the source. No cut-off for these calls is given here.
Legend:
MOLM-13 = test: Induction of apoptosis in human MOLM13 cells at 1 nM after 24 hrs by Annexin V/propidium iodine-double staining-based flow cytometry relative to control; type: functional
Outline: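 Leukemia cells were treated for 24 h or 48 h at the indicated concentrations. They were then collected, washed in cold PBS and stained with Annexin V and propidium iodide. Apoptotic fraction was measured by flow cytometry.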

[1] = Drug uptake in plasma of SCID mouse xenografted with human RS4:11 cells at 5 mg/kg, iv measured at 6 hrs by LC-MS/MS analysis; type: ADME, organism-based; settings: in vivo, BLD = below limit of detection
Outline: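 Female SCID mice with RS4;11 tumors received a single 5 mg/kg intravenous dose in 20% PCP/80% PBS. Plasma (heparin) and tissues were taken at 1, 3 and 6 h, one mouse per time point in duplicate. Plasma was precipitated with acetonitrile containing internal standard. Tissues were homogenized 5:1 in 20% acetonitrile. Quantified by LC-MS/MS against spiked plasma standards (2–2000 ng/mL); values in ng/ml or ng/g.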

[2] = target: Protein cereblon/Bromodomain-containing protein 4/Cullin-4A (Homo sapiens) (UniProt O60885+Q96SW2+Q13619); test: Protac activity at cereblon/cullin 4A/BRD4 in human RS4:11 cells assessed as BRD4 degradation at 10 pM after 3 hrs by Western blot analysis; type: cell-based
MV4-11 [3] = test: Induction of apoptosis in human MV4-11 cells at 0.1 to 10 uM after 48 hrs by Annexin V/propidium iodine-double staining-based flow cytometry; type: functional, cell-based
[4] = Toxicity in SCID mouse xenografted with human RS4:11 cells assessed weight loss at 1 to 5 mg/kg, iv administered 3 times per week for 3 weeks; type: organism-based; settings: in vivo, 504 h
Outline: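 SCID mice received a subcutaneous dorsal implant of 5×10^6 RS4;11 cells in 50% Matrigel, one tumor per mouse. Mice were randomized at ~100 mm3 into treatment or vehicle groups. Doses were 1, 2.5 or 5 mg/kg three times weekly for 3 weeks, with body weight and signs of toxicity monitored.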

MV4-11 [5] = test: Growth inhibition of human MV4-11 cells after 96 hrs by CCK8 assay; type: functional, cell-based; settings: MV4-11, 96 h
[6] = target: Protein cereblon/Bromodomain-containing protein 3/Cullin-4A (Homo sapiens) (UniProt Q15059+Q96SW2+Q13619); test: Protac activity at cereblon/cullin 4A/BRD3 in human RS4:11 cells assessed as BRD3 degradation at 0.5 nM after 3 hrs in presence of proteasome inhibitor MG132 by Western blot analysis; type: cell-based
Outline: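 RS4;11 cells were pre-treated for 2 h with DMSO, lenalidomide (10 μM), MLN4924 (1 μM) or MG-132 (20 μM). The degrader was then added at 0.5 nM for 3 h. Lysates were immunoblotted for BRD2, BRD3 and BRD4, with GAPDH as loading control.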

Chain of Protein cereblon/Bromodomain-containing protein 3/Cullin-4A (Homo sapiens) (Q13619 whole entry, looked up): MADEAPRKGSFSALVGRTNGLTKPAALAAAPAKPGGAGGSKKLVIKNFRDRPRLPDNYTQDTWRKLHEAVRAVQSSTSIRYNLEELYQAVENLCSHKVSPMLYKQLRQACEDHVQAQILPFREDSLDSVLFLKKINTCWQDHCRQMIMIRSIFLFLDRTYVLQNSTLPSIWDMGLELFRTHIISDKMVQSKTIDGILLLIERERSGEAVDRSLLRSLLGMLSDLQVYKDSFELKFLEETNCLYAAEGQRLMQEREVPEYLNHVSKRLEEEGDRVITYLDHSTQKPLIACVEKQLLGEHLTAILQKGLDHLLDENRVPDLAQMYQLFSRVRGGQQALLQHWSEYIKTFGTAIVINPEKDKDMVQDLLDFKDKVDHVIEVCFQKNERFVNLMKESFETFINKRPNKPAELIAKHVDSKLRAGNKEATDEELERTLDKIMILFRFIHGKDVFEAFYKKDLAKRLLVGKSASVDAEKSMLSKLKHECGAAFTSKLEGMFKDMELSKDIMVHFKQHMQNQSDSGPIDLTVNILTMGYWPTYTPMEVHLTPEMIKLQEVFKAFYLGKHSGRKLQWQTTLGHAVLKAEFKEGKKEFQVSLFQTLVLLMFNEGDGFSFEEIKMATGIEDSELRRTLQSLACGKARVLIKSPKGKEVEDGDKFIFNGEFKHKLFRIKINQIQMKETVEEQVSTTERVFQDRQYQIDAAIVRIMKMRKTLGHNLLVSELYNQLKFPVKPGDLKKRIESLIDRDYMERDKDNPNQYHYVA
Chain of Protein cereblon/Bromodomain-containing protein 3/Cullin-4A (Homo sapiens) (Q15059 whole entry, looked up): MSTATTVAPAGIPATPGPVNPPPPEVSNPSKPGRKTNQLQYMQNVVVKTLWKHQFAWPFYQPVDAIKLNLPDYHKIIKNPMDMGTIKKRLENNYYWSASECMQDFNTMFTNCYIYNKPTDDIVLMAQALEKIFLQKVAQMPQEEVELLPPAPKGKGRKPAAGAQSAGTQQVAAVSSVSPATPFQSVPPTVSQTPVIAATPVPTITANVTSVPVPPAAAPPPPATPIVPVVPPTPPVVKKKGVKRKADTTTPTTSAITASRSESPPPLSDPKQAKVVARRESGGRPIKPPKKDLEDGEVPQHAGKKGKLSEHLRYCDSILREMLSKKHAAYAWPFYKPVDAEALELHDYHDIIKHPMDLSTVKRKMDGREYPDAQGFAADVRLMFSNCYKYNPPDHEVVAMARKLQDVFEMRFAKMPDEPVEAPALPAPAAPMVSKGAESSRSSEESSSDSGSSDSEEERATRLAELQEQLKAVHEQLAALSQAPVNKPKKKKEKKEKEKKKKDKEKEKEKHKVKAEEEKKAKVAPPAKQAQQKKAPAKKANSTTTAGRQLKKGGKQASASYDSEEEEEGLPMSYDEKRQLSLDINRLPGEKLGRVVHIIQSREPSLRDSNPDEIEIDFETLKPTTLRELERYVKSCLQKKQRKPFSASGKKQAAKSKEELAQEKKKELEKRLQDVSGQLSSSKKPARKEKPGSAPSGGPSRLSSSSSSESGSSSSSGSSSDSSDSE
Chain of Protein cereblon/Bromodomain-containing protein 3/Cullin-4A (Homo sapiens) (Q96SW2 whole entry, looked up): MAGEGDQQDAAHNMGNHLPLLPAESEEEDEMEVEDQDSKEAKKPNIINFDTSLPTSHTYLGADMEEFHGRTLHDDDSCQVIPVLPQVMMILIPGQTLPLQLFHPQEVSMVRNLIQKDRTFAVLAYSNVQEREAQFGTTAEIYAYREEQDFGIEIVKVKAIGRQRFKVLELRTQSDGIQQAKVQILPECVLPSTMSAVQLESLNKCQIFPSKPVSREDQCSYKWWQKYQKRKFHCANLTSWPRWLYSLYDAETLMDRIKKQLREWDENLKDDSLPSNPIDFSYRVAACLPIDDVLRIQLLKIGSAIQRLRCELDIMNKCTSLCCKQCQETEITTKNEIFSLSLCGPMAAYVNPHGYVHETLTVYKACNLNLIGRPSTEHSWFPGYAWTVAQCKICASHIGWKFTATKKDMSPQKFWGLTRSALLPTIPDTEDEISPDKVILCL

Cp [1]: Bld
Activity [2]: Active
IC50 (MV4-11 [5]): 8.3 pM
Activity [6]: inactive
Structure (SMILES): Cc1nnc2n1Cc1sc(C#Cc3cnn(CCCC#Cc4cccc5c4CN(C4CCC(=O)NC4=O)C5=O)c3)c(Cc3ccccc3)c1OC2 (configuration not stated)
Activity (MOLM-13): >60%
Activity (MV4-11 [3]): Active
Activity [4]: Non-Toxic

From ChEMBL document CHEMBL4382197, “Discovery of QCA570 as an Exceptionally Potent and Efficacious Proteolysis Targeting Chimera (PROTAC) Degrader of the Bromodomain and Extra-Terminal (BET) Proteins Capable of Inducing Complete and Durable Tumor Regression” (J Med Chem, 2018)
